The values below come from PMC9340768 (Journal of Medicinal Chemistry, 2022).

Data set [1] has as its target T1, CD137 (Homo sapiens, UniProt Q07011+Q96NY8). To be noted: cited from earlier work.
Data set [2] concerns human PBMCs cocultured with HT1376. The data set is described as follows: PBMC/HT1376 coculture cytokine secretion assay. The class given is cell-based. To be noted: anti-CD3 stimulated PBMCs with HT1376. In short, it runs like this: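 Frozen healthy-donor human PBMCs were thawed, washed in PBS with benzonase and resuspended in RPMI with 10% heat-inactivated FBS, HEPES and glutamine. PBMCs (1 × 10^6/mL) were plated with tumor cells (1 × 10^5/mL) at 10:1, stimulated with soluble anti-CD3 OKT3 (100 ng/mL), and given diluted test compound. Incubation was 2 days at 37 °C, 5% CO2. Supernatant IFNγ and IL-2 were measured by Luminex; four-parameter fit, n = 3.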

Data set [3] concerns the target T1, CD137. The experiment in a line: tumor cell/CD137 reporter coculture assay with other tumor cell lines. The class given is cell-based. In short, it runs like this: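 A Jurkat reporter line expressing human CD137 and a CD137-responsive luciferase element was cocultured with 10,000 cells of the indicated tumor line, with or without test compound, for 6 h at 37 °C, 5% CO2. Bio-Glo luciferase reagent was then added and luminescence read. Fold induction was calculated as RLU over background wells without test article.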

Data set [4] in a line: Pharmacokinetics in Sprague-Dawley rats. As to conditions: rat, in vivo, iv, 2 mg/kg.
The target in data set [5] is T1, CD137. The experiment in a line: HT1376/CD137 reporter coculture assay. In kind it is cell-based.
Where [6] appears, read: 1:2 (BCY10918) vs 1:1 (BCY10572).

T1 sequence (Q07011 24-255): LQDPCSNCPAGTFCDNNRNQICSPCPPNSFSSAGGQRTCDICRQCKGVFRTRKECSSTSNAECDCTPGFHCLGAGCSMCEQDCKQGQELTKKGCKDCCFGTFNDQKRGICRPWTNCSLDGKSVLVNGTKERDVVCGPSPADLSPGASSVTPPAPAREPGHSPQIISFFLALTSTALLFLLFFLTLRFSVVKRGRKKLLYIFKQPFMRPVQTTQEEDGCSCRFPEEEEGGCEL
T1 sequence (Q96NY8 32-510): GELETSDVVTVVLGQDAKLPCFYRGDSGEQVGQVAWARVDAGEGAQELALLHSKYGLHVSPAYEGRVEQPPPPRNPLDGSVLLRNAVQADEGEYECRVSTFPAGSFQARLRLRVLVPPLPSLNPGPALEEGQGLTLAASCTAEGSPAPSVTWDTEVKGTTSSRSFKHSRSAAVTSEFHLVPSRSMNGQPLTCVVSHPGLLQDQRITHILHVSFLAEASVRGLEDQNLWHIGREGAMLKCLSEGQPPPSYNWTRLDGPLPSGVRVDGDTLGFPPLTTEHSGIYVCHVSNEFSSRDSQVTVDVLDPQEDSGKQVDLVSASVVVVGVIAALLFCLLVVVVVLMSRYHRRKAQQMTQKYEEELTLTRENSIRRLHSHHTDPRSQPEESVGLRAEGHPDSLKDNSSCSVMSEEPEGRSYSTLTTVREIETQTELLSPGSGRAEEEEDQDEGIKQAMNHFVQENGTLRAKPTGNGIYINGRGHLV

With `CCCC[C@@H]1NC(=O)[C@H](Cc2ccc(O)cc2)NC(=O)[C@@H]2CCCN2C(=O)[C@H](CC(=O)O)NC(=O)[C@H](C)NC(=O)[C@H](Cc2ccccc2)NC(=O)[C@@H]2CSCCC(=O)N3CN(CN(C3)C(=O)CCSC[C@@H](C(=O)N[C@@H](CNC(=O)CCOCCOCCOCCOCCOCCOCCOCCOCCOCCOCCOCCOCCn3cc(CCC(=O)NCCC(=O)N(C)CC(=O)N(C)CC(=O)N(C)CC(=O)N(C)CC(=O)N(C)CC(=O)N(C)CC(=O)N(C)CC(=O)N(C)CC(=O)N(C)CC(=O)N(C)CC(=O)N[C@H]4CSCCC(=O)N5CN6CN(C5)C(=O)CCSC[C@H](NC(=O)[C@@H](CC(=O)O)NC(=O)[C@H](Cc5cccc7ccccc57)NC(=O)[C@@H]5CCCN5C4=O)C(=O)N[C@@H](CCSC)C(=O)N[C@@H](CCCCNC(=N)N)C(=O)N[C@@H](CC(=O)O)C(=O)N[C@@H](Cc4c[nH]c5ccccc45)C(=O)N[C@@H](CO)C(=O)N[C@@H]([C@@H](C)O)C(=O)N4CCC[C@H]4C(=O)N4C[C@H](O)C[C@H]4C(=O)N[C@@H](Cc4c[nH]c5ccccc45)C(=O)N[C@H](C(N)=O)CSCCC6=O)nn3)C(N)=O)NC1=O)C(=O)CCSC[C@H](NC(=O)[C@H](C)NC(C)=O)C(=O)N[C@@H]([C@@H](C)CC)C(=O)N[C@@H](CCC(=O)O)C(=O)N[C@@H](CCC(=O)O)C(=O)NCC(=O)N[C@@H](CCC(N)=O)C(=O)N[C@@H](Cc1ccc(O)cc1)C(=O)N2` [BCY8854], the “CD137 agonism in coculture with Nectin-4 null PC3” value at CD137 [1] is listed as “not with a Nectin-4 null PC3 cell line”. Further, the “CD137 agonism in coculture with HT1376 and NCI-H292” value on CD137 [1] (tumor lines endogenously expressing Nectin-4) is on record as “CD137 agonism was also observed”. Also, the “secretion of proinflammatory cytokines IFNγ and IL-2” value (“secretion” for short) in data set [2] is recorded as “dose-dependent increase”. The “CD137 agonism in coculture with MC38-Nectin-4 or parental MC38” value at CD137 [3] (6 h treatment, Jurkat CD137 reporter) is given as “dose-dependent agonism of CD137 was observed only in the presence of the Nectin-4-expressing MC38 clone”. Moreover, on CD137 [3] (tumor cell/CD137 reporter coculture), the “concentration above which agonism is reduced (hook effect)” value is “above 300 nM”.

By clearance is commonly meant the volume of plasma or blood freed of the substance per unit of time. High values mean efficient removal, low ones inefficient removal. As for `CCCC[C@@H]1NC(=O)[C@H](Cc2ccc(O)cc2)NC(=O)[C@@H]2CCCN2C(=O)[C@H](CC(=O)O)NC(=O)[C@H](C)NC(=O)[C@H](Cc2ccccc2)NC(=O)[C@@H]2CSCCC(=O)N3CN(CN(C3)C(=O)CCSC[C@@H](C(=O)N[C@@H](CNC(=O)CCOCCOCCOCCOCCOCCOCCOCCOCCOCCOCCOCCOCCn3cc(CCC(=O)NCCC(=O)N(C)CC(=O)N(C)CC(=O)N(C)CC(=O)N(C)CC(=O)N(C)CC(=O)N(C)CC(=O)N(C)CC(=O)N(C)CC(=O)N(C)CC(=O)N(C)CC(=O)N[C@H]4CSCCC(=O)N5CN6CN(C5)C(=O)CCSC[C@H](NC(=O)[C@@H](CC(=O)O)NC(=O)[C@H](Cc5cccc7ccccc57)NC(=O)[C@@H]5CCCN5C4=O)C(=O)N[C@@H](CCSC)C(=O)N[C@@H](CCCCNC(=N)N)C(=O)N[C@@H](CC(=O)O)C(=O)N[C@@H](Cc4c[nH]c5ccccc45)C(=O)N[C@@H](CO)C(=O)N[C@@H]([C@@H](C)O)C(=O)N4CCC[C@H]4C(=O)N4C[C@H](O)C[C@H]4C(=O)N[C@@H](Cc4c[nH]c5ccccc45)C(=O)N[C@H](C(N)=O)CSCCC6=O)nn3)C(N)=O)NC1=O)C(=O)CCSC[C@H](NC(C)=O)C(=O)N[C@@H](CC(C)(C)C)C(=O)N1CCC[C@H]1C(=O)N[C@@H](CCC(=O)O)C(=O)N[C@H](C)C(=O)N1CCC[C@H]1C(=O)N[C@@H](Cc1ccc(O)cc1)C(=O)N2` [BCY10000], in data set [2], the “secretion” value was “dose-dependent increase”. Further, in data set [4] (CL (mL/min/kg), SD rats, 2 mg/kg IV bolus), the clearance is 19 mL/min/kg. Also, at CD137 [5] (BCY10000 relative to BCY8854), the “improvement of Emax” value came to 1.5 fold and the “improvement of in vitro potency (EC50)” value was “fourfold”.

The term half-life denotes the time needed for the level to fall by half in the phase considered. The low end stands for rapid decline, the high end for slow decline. In data set [4], `CCCC[C@@H]1NC(=O)[C@H](Cc2ccc(O)cc2)NC(=O)[C@@H]2CCCN2C(=O)[C@H](CC(=O)O)NC(=O)[C@H](C)NC(=O)[C@H](Cc2ccccc2)NC(=O)[C@@H]2CSCCC(=O)N3CN(CN(C3)C(=O)CCSC[C@@H](C(=O)N[C@@H](C)C(N)=O)NC1=O)C(=O)CCSC[C@H](NC(C)=O)C(=O)N[C@@H](CC(C)(C)C)C(=O)N1CCC[C@H]1C(=O)N[C@@H](CCC(=O)O)C(=O)N[C@H](CCCCNC(=O)CCc1cn(CCOCCOCCOCCOCCOCCOCCOCCOCCOCCOCCNC(=O)c3cc(C(=O)NCCOCCOCCOCCOCCOCCOCCOCCOCCOCCOCCn4cc(CCC(=O)NCCCC[C@H]5NC(=O)[C@H](CCC(=O)O)NC(=O)[C@@H]6CCCN6C(=O)[C@H](CC(C)(C)C)NC(=O)[C@@H](NC(C)=O)CSCCC(=O)N6CN7CN(C6)C(=O)CCSC[C@H](NC(=O)[C@H](Cc6ccc(O)cc6)NC(=O)[C@@H]6CCCN6C5=O)C(=O)N[C@@H](Cc5ccccc5)C(=O)N[C@@H](C)C(=O)N[C@@H](CC(=O)O)C(=O)N5CCC[C@H]5C(=O)N[C@@H](Cc5ccc(O)cc5)C(=O)N[C@@H](CCCC)C(=O)N[C@H](C(=O)N[C@@H](C)C(N)=O)CSCCC7=O)nn4)cc(C(=O)NCCOCCOCCOCCOCCOCCOCCOCCOCCOCCOCCn4cc(CCC(=O)N[C@H]5CSCCC(=O)N6CN7CN(C6)C(=O)CCSC[C@H](NC(=O)[C@@H](CC(=O)O)NC(=O)[C@H](Cc6cccc8ccccc68)NC(=O)[C@@H]6CCCN6C5=O)C(=O)N[C@@H](CCSC)C(=O)N[C@@H](CCCCNC(=N)N)C(=O)N[C@@H](CC(=O)O)C(=O)N[C@@H](Cc5c[nH]c6ccccc56)C(=O)N[C@@H](CO)C(=O)N[C@@H]([C@@H](C)O)C(=O)N5CCC[C@H]5C(=O)N5C[C@H](O)C[C@H]5C(=O)N[C@@H](Cc5c[nH]c6ccccc56)C(=O)N[C@H](C(N)=O)CSCCC7=O)nn4)c3)nn1)C(=O)N1CCC[C@H]1C(=O)N[C@@H](Cc1ccc(O)cc1)C(=O)N2` [BCY10918] gave a half-life of 1.8 h. In addition, at CD137 [5] (setting [6]), the “improvement in EC50” value came out at 8.3 fold and the “improvement in Emax” value came out at 2.0 fold.

Regarding `CCCC[C@@H]1NC(=O)[C@H](Cc2ccc(O)cc2)NC(=O)[C@@H]2CCCN2C(=O)[C@H](CC(=O)O)NC(=O)[C@H](C)NC(=O)[C@H](Cc2ccccc2)NC(=O)[C@@H]2CSCCC(=O)N3CN(CN(C3)C(=O)CCSC[C@@H](C(=O)N[C@@H](CNC(=O)CCc3cn(CCOCCOCCOCCN(CCOCCOCCOCCC(=O)N[C@H]4CSCCC(=O)N5CN6CN(C5)C(=O)CCSC[C@H](NC(=O)[C@@H](CC(=O)O)NC(=O)[C@H](Cc5cccc7ccccc57)NC(=O)[C@@H]5CCCN5C4=O)C(=O)N[C@@H](CCSC)C(=O)N[C@@H](CCCCNC(=N)N)C(=O)N[C@@H](CC(=O)O)C(=O)N[C@@H](Cc4c[nH]c5ccccc45)C(=O)N[C@@H](CO)C(=O)N[C@@H]([C@@H](C)O)C(=O)N4CCC[C@H]4C(=O)N4C[C@H](O)C[C@H]4C(=O)N[C@@H](Cc4c[nH]c5ccccc45)C(=O)N[C@H](C(N)=O)CSCCC6=O)CCOCCOCCOCCn4cc(CCC(=O)NC[C@H](NC(=O)[C@@H]5CSCCC(=O)N6CN7CN(C6)C(=O)CCSC[C@H](NC(=O)[C@H](Cc6ccc(O)cc6)NC(=O)[C@@H]6CCCN6C(=O)[C@@H](C)NC(=O)[C@H](CCC(=O)O)NC(=O)[C@@H]6CCCN6C(=O)[C@H](CC(C)(C)C)NC(=O)[C@@H](NC(C)=O)CSCCC7=O)C(=O)N[C@@H](Cc6ccccc6)C(=O)N[C@@H](C)C(=O)N[C@@H](CC(=O)O)C(=O)N6CCC[C@H]6C(=O)N[C@@H](Cc6ccc(O)cc6)C(=O)N[C@@H](CCCC)C(=O)N5)C(N)=O)nn4)nn3)C(N)=O)NC1=O)C(=O)CCSC[C@H](NC(C)=O)C(=O)N[C@@H](CC(C)(C)C)C(=O)N1CCC[C@H]1C(=O)N[C@@H](CCC(=O)O)C(=O)N[C@H](C)C(=O)N1CCC[C@H]1C(=O)N[C@@H](Cc1ccc(O)cc1)C(=O)N2` [BCY11385], the “secretion” value in data set [2] was “dose-dependent increase”.

For `CCCC[C@@H]1NC(=O)[C@H](Cc2ccc(O)cc2)NC(=O)[C@@H]2CCCN2C(=O)[C@H](CC(=O)O)NC(=O)[C@H](C)NC(=O)[C@H](Cc2ccccc2)NC(=O)[C@@H]2CSCCC(=O)N3CN(CN(C3)C(=O)CCSC[C@@H](C(=O)N[C@@H](C)C(N)=O)NC1=O)C(=O)CCSC[C@H](NC(C)=O)C(=O)N[C@@H](CC(C)(C)C)C(=O)N1CCC[C@H]1C(=O)N[C@@H](CCC(=O)O)C(=O)N[C@H](CCCCNC(=O)CCc1cn(CCOCCOCCOCCN(CCOCCOCCOCCC(=O)N[C@H]3CSCCC(=O)N4CN5CN(C4)C(=O)CCSC[C@H](NC(=O)[C@@H](CC(=O)O)NC(=O)[C@H](Cc4cccc6ccccc46)NC(=O)[C@@H]4CCCN4C3=O)C(=O)N[C@@H](CCSC)C(=O)N[C@@H](CCCCNC(=N)N)C(=O)N[C@@H](CC(=O)O)C(=O)N[C@H](Cc3c[nH]c4ccccc34)C(=O)N[C@@H](CO)C(=O)N[C@@H]([C@@H](C)O)C(=O)N3CCC[C@H]3C(=O)N3C[C@H](O)C[C@H]3C(=O)N[C@H](Cc3c[nH]c4ccccc34)C(=O)N[C@H](C(N)=O)CSCCC5=O)CCOCCOCCOCCn3cc(CCC(=O)NCCCC[C@H]4NC(=O)[C@H](CCC(=O)O)NC(=O)[C@@H]5CCCN5C(=O)[C@H](CC(C)(C)C)NC(=O)[C@@H](NC(C)=O)CSCCC(=O)N5CN6CN(C5)C(=O)CCSC[C@H](NC(=O)[C@H](Cc5ccc(O)cc5)NC(=O)[C@@H]5CCCN5C4=O)C(=O)N[C@@H](Cc4ccccc4)C(=O)N[C@@H](C)C(=O)N[C@@H](CC(=O)O)C(=O)N4CCC[C@H]4C(=O)N[C@@H](Cc4ccc(O)cc4)C(=O)N[C@@H](CCCC)C(=O)N[C@H](C(=O)N[C@@H](C)C(N)=O)CSCCC6=O)nn3)nn1)C(=O)N1CCC[C@H]1C(=O)N[C@@H](Cc1ccc(O)cc1)C(=O)N2` [BCY13144], the “secretion” value in data set [2] is given as “No IL-2 or IFNγ secretion was observed”.
